Shown are actives, neighbours in structure and some others; about 11% of the full set was active somewhere.
SF-1 act = activators of human SF-1, primary screen, cell-based, CHO-K1, Gal4-SF-1 LBD, luciferase luminescence; Steroidogenic factor 1 (Homo sapiens), Q13285; CHO-K1 Gal4-SF-1 LBD luciferase reporter; % increase over DMSO SF-1-specific signal; activation, % at 10 µM; hit rate 1.9% among 65,000; AID 522, 2006;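 active = activation above the mean activation of all tested compounds plus 3 SD, cut at about 50% in these data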
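material = CHO-K1 cells with Gal4–hSF-1 LBD chimera plus Gal4-driven luciferase | compound = 10 µM single point, 1% DMSO | incubation = 20 h compound exposure at 37 °C after 1 h cell settling | measured by = SteadyLite luciferase luminescence | evaluation = percent activation relative to DMSO median and mock-transfected background | control set = DMSO negative control and −SF1 background wells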
M1 ag = M1 muscarinic receptor agonists, primary screen, CHO-M1 cells, Fluo-4 calcium, agonist mode; B-score at 10 µM; hit rate 3% among 64,000; AID 626, 2007; Muscarinic acetylcholine receptor M1; Fluo-4 calcium fluorescence; active compounds read high;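 active = fluorescence rise, raw or as B-score row- and column-corrected plate score, outside the 99.7% band of its plate's samples, either direction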
mHtt clearance = clearance of mutant huntingtin inclusions, primary screen, imaging, HeLa Exon1htt(103Q)mCFP, confocal imaging. aggregate imaging; zero = plate's median compound well. inhibition, % at 1.5 µM. hit rate 0.42% among 47,000;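 active = inhibition of aggregate fluorescence above about 70%, also judged a hit by eye on the cell image, limit read from the data, passing the limit was not always enough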;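 note: cells exposed to compound for three days before fixation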
RORA act = activators of orphan receptor RORA, primary screen, cell-based, luminescence | activation, % at 10 µM | Nuclear receptor ROR-alpha (Homo sapiens), P35398 | CHO-K1 Gal4-RORA LBD luciferase reporter; percent increase over mock-subtracted basal signal | hit rate 1.5% among 65,000 | AID 560, 2006;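 active = activation above the mean of all tested compounds plus 3 SD, cut at about 49% in these data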;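 note: 0% = DMSO-treated RORA cells and 100% = added signal equal to DMSO minus mock-transfected cells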
M1 antag = antagonists of rat M1 muscarinic receptor; hit rate 3.4% among 64,000; Muscarinic acetylcholine receptor M1 (Rattus norvegicus), P08482; AID 628, 2007; CHO-M1 cells, Fluo-4 calcium, ACh EC80 antagonist mode; active compounds read low; B-score at 10 µM;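 active = calcium fluorescence response, raw or row-and-column corrected B-score, differing from the plate sample mean either way at a set confidence level, mostly lower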
Target sequence (P08482 whole entry, looked up): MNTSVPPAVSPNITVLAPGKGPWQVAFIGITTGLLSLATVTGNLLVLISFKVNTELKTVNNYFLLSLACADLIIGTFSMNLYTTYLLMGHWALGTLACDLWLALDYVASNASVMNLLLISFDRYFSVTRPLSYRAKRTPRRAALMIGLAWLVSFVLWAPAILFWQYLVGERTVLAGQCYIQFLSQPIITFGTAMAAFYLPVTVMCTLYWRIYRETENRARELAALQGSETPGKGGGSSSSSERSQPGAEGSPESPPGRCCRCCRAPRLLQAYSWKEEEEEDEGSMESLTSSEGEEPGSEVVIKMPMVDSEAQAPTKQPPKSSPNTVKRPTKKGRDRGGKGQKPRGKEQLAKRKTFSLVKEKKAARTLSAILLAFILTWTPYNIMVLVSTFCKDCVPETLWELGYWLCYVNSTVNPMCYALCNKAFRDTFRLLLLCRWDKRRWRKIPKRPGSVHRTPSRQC
D1 allo mod = D1 CRE-luciferase signal change, two-sided – cell-based, HEK293 D1, dopamine EC30, D1 allosteric modulator project, primary screen | hit rate 5.9% among 58,000 | dopamine EC30 potentiation; actives deviate in either direction | B-score at 10 µM | AID 641, 2007;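 active = luminescence count or its row- and column-corrected plate score outside the 99.7% band of the plate's sample wells, on either side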
Active calls of the source: *; u = inconclusive; x = no result given.

SMILES	SF-1 act	M1 ag	mHtt clearance	RORA act	M1 antag	D1 allo mod
N#Cc1c(NC(=O)c2ccc(Br)o2)n(-c2ccccc2)c2nc3ccccc3nc12	3	42*	x	-16	-0.75	1.6
COc1ccc2sc(NC(C)=O)nc2c1	50*	0.41	x	56*	0.42	-0.82
O=C(COc1ccc(F)cc1Br)N1CCc2ccccc21	51*	2.2	x	30	0.62	-0.83
O=C(C1CCC(C(=O)N2CCc3ccccc32)CC1)N1CCc2ccccc21 (configuration not stated)	-16	0.7	-6	-2	1	-0.26
CCCCn1c(SCC2CCCCO2)nc2cc(S(N)(=O)=O)ccc21 (configuration not stated)	0	0.16	x	8	-0.028	0.97
O=C(Nc1ccc2oc(-c3ccccc3)nc2c1)c1cccnc1	71*	0.027	x	71*	-1.6	-0.53
CC1=CC(=C2N=C(c3ccccc3)OC2=O)C=C(C)O1	14	0.87	-2	20	0.29	0.6
O=C(Nc1ccc2c(c1)CCC2)c1cnccn1	55*	0.51	-48	17	-0.27	-1.2
COc1ccc(-c2cnc(SCC(=O)Nc3nc(C(C)(C)C)cs3)n2Cc2ccco2)cc1	x	x	34	x	x	x
COc1ccccc1-c1noc(-c2ccncc2)n1	36	0.48	45	37	4.1e-05	-0.12
COC(=O)c1ccc(NC(=O)c2cccc(OC)c2)cc1	11	0.25	30	49*	0.019	0.72
CC1=CC(C)=Nc2ccc(C)cc2N1	76*	0.78	56	58*	0.16	-0.75
COc1ccc(OCC(=O)Nc2ccc(S(=O)(=O)N3CCOCC3)cc2)cc1	-6	-0.092	87*	-3	1.3	-0.67
COc1ccc(-n2c(SCc3nnc(-c4ccccc4)o3)nnc2-c2ccccc2)cc1	9	0.75	x	-7	0.37	x
CCOC(=O)c1c(C)oc2c1c(C(c1cccnc1)N1CCN(C)CC1)c(O)c1ccccc12 (configuration not stated)	-12	3.4*	x	-9	-0.0027	-0.73
O=C(NCCN1CCN(c2ccccc2F)CC1)C1CCCN(S(=O)(=O)c2cnc[nH]2)C1 (configuration not stated)	8	0.57	0	19	0.58	-3.2*
COC(=O)n1c(=O)oc2cc(S(=O)(=O)N3CCCCC3)ccc21	-5	-0.67	x	-11	-0.96	-6.8*
Cc1ccc(CNC(=O)CCS(=O)(=O)c2cc(Br)cc3c2N(C(=O)C2CC2)CC3)o1	-6	0.071	x	9	0.39	1
COC(=O)c1c(-c2ccncc2)csc1NC(=O)c1ccoc1C	64*	-0.37	x	48	0.57	2
Cc1ccc(C)c(NC(=O)CSc2nc3c(c(=O)n2C)SC(C)C3)c1 (configuration not stated)	-5	-0.72	x	-5	-0.29	0.76
CCC1(C)Cc2ccccc2-c2nc3n(c(=O)c21)CC(C(=O)O)S3 (configuration not stated)	10	-1.1	-57	-25	0.02	0.32
Cc1nn(C(=O)c2cccs2)c(N)c1-c1ccccc1	54*	0.017	x	57*	0.29	-0.81
COCCn1c(C)cc(C(=O)CSc2nc3ccccc3o2)c1C	0	-1.7	x	29	-0.58	-3.4
O=C(c1cc(-c2ccc3c(c2)OCO3)on1)N1CCN(c2ccccc2)CC1	36	-0.017	-20	70*	-2	0.97
O=c1c(-c2ccc(Cl)cc2)[n+]([O-])c2ccccc2n1O	-5	28*	6	-12	-0.71	x
Fc1ccc(Cc2nnc(-c3cccs3)o2)cc1	36	-0.1	x	63*	-0.4	-0.096
COC(=O)CSc1nc(-c2cccs2)ccc1C#N	83*	0.48	1	60*	0.11	x
CCn1c(SCC(N)=O)nc2ccccc2c1=O	-1	-0.14	-47	12	0.96	x
O=S(=O)(c1ccc(SCCO)nc1)N1CCCC1	-3	x	43	-11	x	-1
O=C(c1cccnc1)N1CCN(C(=O)c2cccs2)CC1	-5	1.9	u	1	0.092	x

Source: PubChem BioAssay (several laboratories)
